# Published values gathered from unrelated publications.
# Protocols differ between the studies behind these lines.
# KIT T670I/V559D: Mast/stem cell growth factor receptor Kit (KIT, Homo sapiens, UniProt P10721, T670I/V559D)
# KIT V559D/V654A: Mast/stem cell growth factor receptor Kit (KIT, Homo sapiens, UniProt P10721, V559D/V654A)
# KIT A829P: Mast/stem cell growth factor receptor Kit (KIT, Homo sapiens, UniProt P10721, A829P)
# KIT V559D: Mast/stem cell growth factor receptor Kit (KIT, Homo sapiens, UniProt P10721, V559D)
# KIT autoinhibited: Mast/stem cell growth factor receptor Kit, autoinhibited (KIT, Homo sapiens, UniProt P10721)
# KIT D816H: Mast/stem cell growth factor receptor Kit (KIT, Homo sapiens, UniProt P10721, D816H)
# KIT D816V: Mast/stem cell growth factor receptor Kit (KIT, Homo sapiens, UniProt P10721, D816V)
# KIT L576P: Mast/stem cell growth factor receptor Kit (KIT, Homo sapiens, UniProt P10721, L576P)
Structure (SMILES),target,assay,conditions,remaining binding [%]
O=C(Nc1cccnn1)N1CCC(=Cc2cccc(Oc3ccc(C(F)(F)F)cn3)c2)CC1,KIT T670I/V559D,"cell-free assay, competition with immobilised ligand",1 µM,96
COc1cnc(Nc2cccc(S(N)(=O)=O)c2)nc1N1CCN(c2ccccc2)C(=O)C1,KIT V559D/V654A,"binding, competition with immobilised ligand",1 µM,97
Cc1cc(NC(=O)c2cccc(S(F)(F)(F)(F)F)c2)cc(-n2ccn3nc(-c4cccnc4)cc23)c1,KIT A829P,"cell-free assay, competition with immobilised ligand",1 µM,100
O=C(c1ccc(Nc2ncc(Cl)c(-c3ccc(Cl)s3)n2)cc1)N1CCC(N2CCCC2)CC1,KIT V559D,"binding, competition with immobilised ligand",1 µM,0.05
COc1ncc2cc3ccccc3nc2c1C#N,KIT V559D,"cell-free assay, competition with immobilised ligand",5 µM,94
c1cncc(-c2cccc(Nc3nccc(NC4CCCCC4)n3)c2)c1,KIT autoinhibited,"binding, competition with immobilised ligand",10 µM,43
C=CC(=O)N1CCC(C(=O)NCC(=O)N2CCN(c3nc(-c4cnc(N)nc4C(F)F)nc(N4CCOCC4)n3)CC2)CC1,KIT A829P,"binding, competition with immobilised ligand",1 µM,100
C[C@@H]1CN(c2cc(-c3n[nH]c4ccc(OC5(C)CC5)cc34)ncn2)C[C@H](C)O1,KIT T670I/V559D,"cell-free assay, competition with immobilised ligand",0.1 µM,95
CN(C)c1nccc(-c2cnn3ncccc23)n1,KIT V559D,binding,1 µM,100
COc1ccc2c(O[C@@H]3C[C@H]4C(=O)N[C@]5(C(=O)O)CC5/C=C\CCCCC[C@H](NC(=O)OC5CCCC5)C(=O)N4C3)cc(-c3csc(NC(=O)C(C)C)n3)nc2c1C (stereo partly drawn),"Mast/stem cell growth factor receptor Kit (KIT, Homo sapiens, UniProt P10721)","cell-free assay, competition with immobilised ligand",1 µM,100
O=C(c1ccc(Nc2nccc(-c3cc4ccccc4s3)n2)cc1)N1CCC(N2CCCC2)CC1,KIT V559D/V654A,"binding, competition with immobilised ligand",1 µM,63
CN1CCN(c2ccc(Nc3nccc(-c4cccc([N+](=O)[O-])c4)n3)cc2C(F)(F)F)CC1,KIT D816H,binding,10 µM,2.8
CC(=O)N1CCC(c2ccc(C(=O)NC(=N)N)cc2C(F)(F)F)CC1,KIT A829P,"cell-free assay, competition with immobilised ligand",1 µM,100
C[C@@H](c1ccc(-n2cnc3c(N)ncnc32)cc1)N1CCc2nn(C)c(Cc3ccccc3)c2C1=O,KIT T670I/V559D,"binding, competition with immobilised ligand",0.1 µM,99
CN(C)c1nccc(-c2cnc3ncccn23)n1,KIT autoinhibited,binding,1 µM,76
O=C(NCC1CCOCC1)c1n[nH]cc1NC(=O)c1c(F)cccc1F,KIT D816V,"binding, competition with immobilised ligand",1 µM,100
C[C@H]1CCN(c2nccc(-c3cnn4ncccc34)n2)C1,KIT D816H,binding,1 µM,84
O=C(O)[C@H]1[C@H](Cn2nnc3ccccc3c2=O)CC[C@@H]1C(=O)c1ccc(OCCC2CCOCC2)cc1,KIT D816V,"cell-free assay, competition with immobilised ligand",1 µM,97
F[C@@H]1CCN(c2nccc(-c3cnn4ncccc34)n2)C1,KIT V559D,binding,1 µM,100
COc1cnc(Nc2cccc(S(N)(=O)=O)c2)nc1N1CCN(c2ccccc2)CC1,KIT L576P,"binding, competition with immobilised ligand",1 µM,80
N[C@@H]1CCN(c2nccc(-c3cnn4ncccc34)n2)C1,KIT D816H,binding,1 µM,100
O=C(NS(=O)(=O)c1ccc(NCC2CCOCC2)c([N+](=O)[O-])c1)c1ccc(N2CCN(Cc3ccc(C(F)(F)F)cc3-c3ccc(Cl)cc3)CC2)cc1Oc1cnc2[nH]ccc2c1,KIT autoinhibited,"cell-free assay, competition with immobilised ligand",1 µM,100
CN(C)c1ncc(F)c(-c2cnn3ncccc23)n1,KIT V559D/V654A,binding,1 µM,68
O=C(NCCCN1CCOCC1)c1ccc(Nc2ncc(Cl)c(-c3ccc(Cl)s3)n2)cc1,KIT L576P,"binding, competition with immobilised ligand",1 µM,2.8
